Laboratory results from PMC2232892 (The Journal of General Physiology, 2000).
Read-outs that look alike come from different tables or passages of the source.

Tests used:
Shaker B, ShB Δ6-46 [1] = molecular target: T1, Shaker B, ShB Δ6-46 (Drosophila melanogaster, UniProt P08510, DEL6-46); format: cell-based; conditions: for Kd: read-out: apparent Kd for external TEA block
How it was run: (§1)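 Oocytes were defolliculated for 60–90 min with 2 mg/ml collagenase in Ca-free OR-2, injected with channel RNA, and held at 18°C in ND-96 with penicillin/streptomycin. Inside-out or outside-out macropatches were recorded 1–5 d later at 20–22°C, filtered at 5 kHz. External solution (mM): 5 KCl, 135 NMDG-Cl, 2 CaCl2, 2 MgCl2, 10 HEPES, pH 7.2. Internal solution: 110 KCl, 25 KOH, 10 EGTA, 10 HEPES, pH 7.2.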

T449Y Shaker channels [2] = molecular target: T2, T449Y Shaker channels (Drosophila melanogaster, UniProt P08510, DEL6-46/T449Y); format: cell-based
How it was run: as §1

T449Y Shaker channels [3] = molecular target: T2, T449Y Shaker channels; conditions: ref Heginbotham and MacKinnon 1992; cited from earlier work
RBK1 (rKv1.1) channels = conditions: ref Newland et al. 1992; cited from earlier work
Shaker B, ShB Δ6-46 [4] = molecular target: T1, Shaker B, ShB Δ6-46; conditions: wild-type Shaker channels; ref Heginbotham and MacKinnon 1992; Newland et al. 1992; cited from earlier work

SMILES | interaction parameter Q (external TEA antagonism of internal TEA block) (Shaker B, ShB Δ6-46 [1]; K+ solutions, 0-100 mM external TEA, Ko = 17 mM, 0 mV) | interaction parameter Q (external vs internal TEA) (Shaker B, ShB Δ6-46 [1]; Rb+ solutions) | Kd (Shaker B, ShB Δ6-46 [1]; 20 mM internal K+ and 50 mM internal Na+) [mM] | Kd (Shaker B, ShB Δ6-46 [1]; 50 mM internal K+ (data not shown)) [mM] | Kd (Shaker B, ShB Δ6-46 [1]; 115 mM internal Na+ (20 mM K+)) [mM] | interaction parameter Q (external vs internal TEA) (T449Y Shaker channels [2]; K+ solutions) | current blocked by 2 mM internal TEA (T449Y Shaker channels [2]; absence of external TEA) [%] | current blocked by 2 mM internal TEA (T449Y Shaker channels [2]; presence of 1 mM external TEA) [%] | electrical distance of external block (T449Y Shaker channels [3]) | interaction parameter Q (external vs internal TEA) (RBK1 (rKv1.1) channels) | δ (electrical distance of external block) (Shaker B, ShB Δ6-46 [4]) | apparent zδ (voltage dependence of block, Woodhull equation) (Shaker B, ShB Δ6-46 [1]; 0.25 mM external gallamine, wild-type channels) | interaction parameter Q (external gallamine antagonism of internal TEA block) (Shaker B, ShB Δ6-46 [1]; K+ solutions, several external gallamine concentrations) | block by 0.25 mM external gallamine compared with wild-type channels (T449Y Shaker channels [2]; same concentration as on wild-type, reduced voltage sensitivity)
CC[N+](CC)(CC)CC [TEA, tetraethylammonium] | 4.6 | 1 | 7.5 ± 0.85 | 17.6 ± 2.7 | 7.6 ± 1.2 | 5.2 | 77 ± 0.4 | 64 ± 7 | 0.04 | 5.3 | ~0.15 | – | – | –
CC[N+](CC)(CC)CCOc1cccc(OCC[N+](CC)(CC)CC)c1OCC[N+](CC)(CC)CC [gallamine, Gallamine triethiode] | – | – | – | – | – | – | – | – | – | – | – | 0.28 | 2 | considerably more effective
